In ChEMBL document CHEMBL3608286, “Azaphilone and Diphenyl Ether Derivatives from a Gorgonian-Derived Strain of the Fungus Penicillium pinophilum” (J Nat Prod, 2015):
pIC50: −log10 of the molar value. In brackets after ≈: the same amount, converted by molar mass.

Tests used:
Amphibalanus amphitrite [1] = assay: Antifouling activity against larval settlements of Balanus amphitrite Darwin cyprids; format: functional, organism-based
Procedure, shortened: (§1)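 Barnacle cyprid larvae tested for inhibition of settlement, following a procedure from earlier literature. SeaNine 211 served as the positive control. EC50 was taken for settlement inhibition and LC50 for larval toxicity, with LC50/EC50 as the ratio.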

Amphibalanus amphitrite [2] = assay: Selectivity index, ratio of CC50 for Balanus amphitrite Darwin cyprids to EC50 for antifouling activity against larval settlements of Balanus amphitrite Darwin cyprids; procedure, shortened: as §1
HeLa = assay: Cytotoxicity against human HeLa cells by neutral red method; format: functional, cell-based
Procedure, shortened: (§2)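 Human cancer cell lines (HeLa, Hep-2, RD) assayed by Neutral Red uptake, giving IC50. Adriamycin was the positive control.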

RD = assay: Cytotoxicity against human RD cells by neutral red method; format: functional, cell-based; procedure, shortened: as §2
[3] = Cytotoxicity against human Hep2 cells by neutral red method; format: functional, cell-based; conditions: HEp-2; procedure, shortened: as §2
[4] = Amphibalanus amphitrite, Darwin, read-out: EC50

SMILES	EC50 (Amphibalanus amphitrite [1]; [4]) [µg/mL]	Ratio CC50/EC50 (Amphibalanus amphitrite [2])	EC50 (Amphibalanus amphitrite [1])	other results
CCCCCCCCn1sc(Cl)c(Cl)c1=O	1.2 (≈ 4.25 µM)	20.3		
COc1c([C@H](CC(C)C)OC(C)=O)ccc2c1C(=O)OCc1cc(C)cc(O)c1O2	10 (≈ 24.1 µM)	>50		
C/C=C/C1=CC2=CC(=O)[C@@](C)(OC(=O)c3c(C)cc(O)cc3O)C(=O)C2=CO1			Not Active	
Cc1cc(O)cc(O)c1C(=O)O[C@]1(C)C(=O)C=C2C=C(/C=C/C(=O)O)OC=C2C1=O			Not Active	
C/C=C/C1=CC2=CC(=O)[C@@](C)(O)[C@@H](OC(=O)c3c(C)cc(O)cc3O)[C@@H]2CO1			Not Active	
Cc1cc(O)cc(O)c1C(=O)O[C@]1(C)C(=O)C2=C(C=C(/C=C/C(=O)O)OC2)C[C@H]1O			Not Active	
C/C=C/C1=CC2=CC(=O)[C@@](C)(O)[C@@H](OC(=O)c3c(C)cc(O)cc3O)C2=CO1			Not Active	
Cc1cc(O)cc(O)c1C(=O)O[C@]1(C)C(=O)C=C2C=C(/C=C/CO)OC[C@H]2[C@@H]1O			Not Active	
Cc1cc(O)cc(O)c1C(=O)O[C@H]1[C@@H]2COC(CC(C)O)=CC2=CC(=O)[C@@]1(C)O (some centres undefined)			Not Active	
Cc1cc(O)cc(O)c1C(=O)O[C@]1(C)C(=O)C=C2C=C(/C=C/CO)OC=C2C1=O			Not Active	
COc1c([C@@H](O)CC(C)C)ccc2c1C(=O)OCc1cc(CO)cc(O)c1O2	6 (≈ 15.4 µM)	>50		pIC50 (HeLa): 5.21
COc1c([C@@H](O)CC(C)(C)O)ccc2c1C(=O)OCc1cc(C)cc(O)c1O2	20 (≈ 51.5 µM)	>50		
COc1cccc2c1C(=O)c1c(O)c3c(c(O)c1C2=O)C[C@@](O)(C(=O)CO)C[C@@H]3O[C@H]1C[C@H](N)[C@H](O)[C@H](C)O1 [DOXORUBICIN]				pIC50 (RD): 5.70; pIC50 [3]: 5.82
COc1c([C@@H](O)CC(C)C)ccc2c1C(=O)OCc1cc(C)cc(O)c1O2 [PENICILLIDE]	2.6 (≈ 6.98 µM)	>50		pIC50 (RD): 5.11; pIC50 [3]: 5.17
Cc1cc(O)cc(O)c1C(=O)O[C@H]1[C@@H]2COC(/C=C/CO)=CC2=CC(=O)[C@@]1(C)O [PINOPHILIN B]			Not Active	
